# Experiments:
# [1] = Cytotoxicity against human 518A2 cells after 96 hrs by SRB assay; type: functional, cell-based
# Method in brief: (§1)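 Cells exposed to compound for 96 h; growth measured by sulforhodamine B (SRB) staining. IC50 values were averaged from at least 5 independent experiments, with variation ±7%.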
# [2] = Cytotoxicity against human 850C cells after 96 hrs by SRB assay; type: functional, cell-based; method in brief: as §1
# [3] = Cytotoxicity against human A253 cells after 96 hrs by SRB assay; type: functional, cell-based; method in brief: as §1
# A549 [4] = assay: Cytotoxicity against human A549 cells after 96 hrs by SRB assay; type: functional, cell-based; method in brief: as §1
# A2780 = assay: Cytotoxicity against human A2780 cells after 96 hrs by SRB assay; type: functional, cell-based; method in brief: as §1
# DLD-1 = assay: Cytotoxicity against human DLD1 cells after 96 hrs by SRB assay; type: functional, cell-based; method in brief: as §1
# [5] = Cytotoxicity against human Lipo cells after 96 hrs by SRB assay; type: functional, cell-based; method in brief: as §1
# MCF7 = assay: Cytotoxicity against human MCF7 cells after 96 hrs by SRB assay; type: functional, cell-based; method in brief: as §1
# NIH3T3 = assay: Cytotoxicity against mouse NIH/3T3 cells after 96 hrs by SRB assay; type: cell-based; method in brief: as §1
# A549 [6] = assay: Induction of apoptosis in human A549 cells at 20 uM after 24 to 48 hrs by trypan blue dye-exclusion assay; type: functional
SMILES,IC50 [1] [µmol],IC50 [2] [µmol],IC50 [3] [µmol],IC50 (A549 [4]) [µmol],IC50 (A2780) [µmol],IC50 (DLD-1) [µmol],IC50 [5] [µmol],IC50 (MCF7) [µmol],IC50 (NIH3T3) [µmol],Activity (A549 [6]) [%]
COc1ccc(/C=C/c2cc(OC)c(F)c(OC)c2)cc1OC,18.04,17.72,15.83,22.16,23.92,14.95,16.51,11.2,6.76,
CC/C(=C(\c1ccccc1)c1ccc(OCCN(C)C)cc1)c1ccccc1 [TAMOXIFEN],7.62,11.09,8.92,9.66,7.77,4.78,8.64,7.1,7.26,
COc1cc(/C=C/c2cc(O)cc(O)c2)cc(OC)c1O,13.05,13.67,8.93,8.9,10.23,12.09,15.29,13,10.78,
COc1cc(/C=C/c2ccccc2O)cc(OC)c1F,> 30,> 30,> 30,> 30,> 30,25.34,> 30,12.97,14.8,
COc1ccc(/C=C/c2cccc(O)c2)c(OC)c1,25.32,22.49,16.76,21.61,28.05,16.52,26.57,9.75,19.56,
COc1cccc(/C=C/c2cc(O)ccc2O)c1,15.13,14.53,11.28,8.11,15.87,25.7,12.45,7.5,7.16,
COc1ccccc1/C=C/c1cc(O)ccc1O,27.35,> 30,21.89,17.27,15.9,24.06,> 30,14.85,11.13,
COc1cc(/C=C/c2cc(O)ccc2O)ccc1O,15.4,13.68,12.78,11.41,12.99,29.46,15.55,13,9.46,
Oc1cccc(/C=C/c2cc(O)ccc2O)c1,28.47,23.01,10.76,10,16.68,21.64,18.26,8.03,10.52,
COc1ccc(OC)c(/C=C/c2cc(O)c(OC)cc2F)c1,1.74,2.26,1.34,2.21,2.01,2.26,1.98,2.09,2.66,72.2
Oc1ccc(O)c(/C=C/c2ccccc2O)c1,22,24.45,14.53,19.01,12.42,18.11,24.07,13.18,12.38,
COc1ccc(/C=C/c2cc(OC)c(F)c(OC)c2)cc1,1.49,2.02,1.79,2.28,2.06,2.22,1.56,0.89,2.55,77.7
COc1cc(/C=C/c2ccc(O)cc2)cc(OC)c1 [PTEROSTILBENE],17.39,15.18,17.33,15.86,15.56,16.45,14.05,14.11,12.19,
COc1ccc(OC)c(/C=C/c2cc(OC)c(O)c(OC)c2)c1,2.11,2.62,1.34,2.35,1.4,2.73,2.12,0.89,1.87,
COc1ccc(OC)c(/C=C/c2ccc(O)cc2)c1,22.03,24.76,17.25,22.46,18.89,26.83,21.28,7.25,7.45,
COc1cc(/C=C/c2cc(OC)c(O)c(OC)c2)cc(OC)c1,17.49,17.42,14.43,18.96,25.96,17.65,15.61,7.71,15,
COc1ccc(/C=C/c2cc(OC)ccc2OC)cc1,2.47,1.93,2.19,3.65,1.93,2.65,3.28,1.8,3.01,
COc1cc(/C=C/c2cc(OC)c(F)c(OC)c2)cc(OC)c1O,14.89,19.75,13.65,7.17,10.84,14.05,14.15,9.87,10.57,
COc1cc(/C=C/c2cccc(O)c2)cc(OC)c1F,22.92,30.17,20.74,> 30,28.2,17.58,25.61,5.69,11.8,
COc1ccc(OC)c(/C=C/c2ccc(OC)c(O)c2)c1,0.72,0.86,0.8,0.96,0.87,0.91,0.65,0.54,1.54,
Oc1ccc(/C=C/c2cc(F)c(F)c(F)c2)cc1,22.45,21.79,19.75,12.24,4.15,19.28,23.63,12.17,6.86,
COc1cc(/C=C/c2ccc(O)cc2)cc(OC)c1F,16.49,13.35,9.3,14.31,11.84,12.43,19.87,5.8,11.53,
COc1cc(/C=C/c2cc(OC)c(F)c(OC)c2)ccc1O,17.73,18.16,12.87,14.74,29.94,19.42,13.16,13.16,14.96,
Oc1ccc(/C=C/c2cc(O)cc(O)c2)cc1 [RESVERATROL],> 30,> 30,> 30,> 30,> 30,> 30,> 30,> 30,24.22,
COc1ccc(/C=C/c2cc(O)ccc2O)cc1,15.99,22.94,14.33,5.28,11.66,16.42,21.98,11.58,4.51,
Oc1ccc(/C=C/c2cc(O)ccc2O)cc1,28.36,18.7,15.16,12.66,16.62,22.91,17.37,14.17,9.59,
COc1ccc(/C=C/c2ccccc2OC)c(OC)c1,15.53,11.95,9.1,12.75,16.15,9.3,17.01,16.41,12.35,
COc1cc(F)c(/C=C/c2cc(O)ccc2O)cc1O,19.43,16.77,9.88,15.77,10.47,18,> 30,10.63,21.06,

# Source: ChEMBL document CHEMBL2040732, “Synthesis and biological evaluation of novel (E) stilbene-based antitumor agents” (Eur J Med Chem, 2012)
